ChEMBL document CHEMBL1938299, “Quinolinone-based agonists of S1P₁: use of a N-scan SAR strategy to optimize in vitro and in vivo activity” (Bioorg Med Chem Lett, 2012)
≈ marks a conversion by molar mass, not a printed value.

Tests used:
[1] = Solubility of the compound in simulated intestinal fluid at pH 7.4; type: physicochemical
How it was run: (§1)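 Compound solubility measured separately in 0.010 M aqueous HCl, in PBS at pH 7.4, and in simulated intestinal fluid.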

[2] = Efflux ratio of permeability in pig LLC-PK1 cells; type: ADME, cell-based, Sus scrofa
How it was run: (§2)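 LLC-PK1 porcine proximal tubule cell monolayers; apparent permeability (Papp) of test compound through the cells measured, along with efflux ratio.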

[3] = Solubility of the compound in 0.010 M aqueous hydrogen chloride at pH 7.4; type: physicochemical; conditions: in the assay text read “hydrogen chloride” for “hydrogen chloride at pH 7.4”; how it was run: as §1
[4] = Apparent permeability of the compound in pig LLC-PK1 cells; type: ADME, cell-based, Sus scrofa; how it was run: as §2
[5] = Intrinsic clearance in rat liver microsomes assessed per mg of protein after 30 mins; type: ADME, Microsome; conditions: read-out: CLH
How it was run: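 Test compound incubated with rat liver microsomes for 30 min. Percent turnover measured and used to estimate intrinsic clearance.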

[6] = molecular target: T1, Sphingosine 1-phosphate receptor 1 (Homo sapiens, UniProt P21453); test: Agonist activity at human S1P1 receptor expressed in human U2OS cells co-expressing eGFP assessed as receptor internalization into cytoplasm using Hoechst dye staining relative to 1-(4-(6-benzylbenzofuran-2-yl)-3- fluorobenzyl)azetidine-3-carboxylic acid; type: functional, cell-based
T1 sequence (P21453 whole entry): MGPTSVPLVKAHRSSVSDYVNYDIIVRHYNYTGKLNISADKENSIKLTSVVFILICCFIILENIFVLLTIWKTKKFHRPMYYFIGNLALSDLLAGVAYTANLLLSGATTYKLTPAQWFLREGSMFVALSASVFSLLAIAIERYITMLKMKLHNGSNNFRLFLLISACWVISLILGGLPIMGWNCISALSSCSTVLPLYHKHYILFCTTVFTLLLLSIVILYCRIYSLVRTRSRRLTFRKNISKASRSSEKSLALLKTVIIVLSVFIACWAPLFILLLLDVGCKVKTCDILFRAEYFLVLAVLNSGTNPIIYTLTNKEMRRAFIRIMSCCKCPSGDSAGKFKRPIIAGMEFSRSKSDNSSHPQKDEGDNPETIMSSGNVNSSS

[7] = molecular target: T1, Sphingosine 1-phosphate receptor 1; test: Agonist activity at human S1P1 receptor expressed in human U2OS cells co-expressing eGFP assessed as receptor internalization into cytoplasm using Hoechst dye staining; type: functional, cell-based
[8] = molecular target: Sphingosine 1-phosphate receptor 3 (Homo sapiens, UniProt Q99500); test: Agonist activity at human S1P3 receptor expressed in CHO-K1 cells co-expressing Gq/i5 G-protein assessed as calcium mobilization by FLIPR assay; type: functional, cell-based
Chain of Sphingosine 1-phosphate receptor 3 (Q99500 whole entry): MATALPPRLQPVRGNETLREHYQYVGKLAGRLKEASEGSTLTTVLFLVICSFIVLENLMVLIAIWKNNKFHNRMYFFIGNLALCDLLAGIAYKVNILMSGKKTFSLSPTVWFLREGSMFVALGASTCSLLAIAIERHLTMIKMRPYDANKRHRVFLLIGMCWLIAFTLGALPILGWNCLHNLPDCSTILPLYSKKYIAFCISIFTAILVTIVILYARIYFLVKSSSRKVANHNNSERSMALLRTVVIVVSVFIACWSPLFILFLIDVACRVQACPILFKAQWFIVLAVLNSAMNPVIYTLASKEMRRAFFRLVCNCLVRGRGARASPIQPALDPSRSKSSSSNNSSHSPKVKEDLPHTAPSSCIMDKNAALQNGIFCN

[9] = Solubility of the compound in phosphate-buffered saline at pH 7.4; type: physicochemical; how it was run: as §1
Rattus norvegicus [10] = test: Immunosuppressive activity in Lewis rat assessed as reduction in circulating peripheral lymphocyte count at 1 mg/kg, po after 24 hrs relative to control; type: functional; set-up: scale not given: the % may be the effect or the level left
How it was run: (§3)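 Female Lewis rats (N = 5/group) given a single oral dose (0.30, 1.0 or 3.0 mg/kg) in 20% Captisol or HPBCD, 1% HPMC, 1% Pluronic F68, pH 2.0 with MSA. At 24 h, blood lymphocytes were counted as percent of vehicle control and total plasma compound measured. Significance by ANOVA/Dunnett's test versus vehicle.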

[11] = Plasma concentration in Lewis rat at 1 mg/kg, po after 24 hrs; type: ADME, organism-based; set-up: dose 1 mg/kg, route oral; how it was run: as §3
[12] = Half life in Sprague-Dawley rat at 1 mg/kg, iv; type: ADME, organism-based; set-up: dose 1 mg/kg, route intravenous; conditions: in vivo
How it was run: (§4)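 Single intravenous dose of 1 mg/kg in DMSO vehicle to male Sprague–Dawley rats (N = 3/group). Clearance, steady-state volume of distribution and half-life were determined from plasma levels.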

Rattus norvegicus [13] = test: Clearance in Sprague-Dawley rat at 1 mg/kg, iv; type: ADME, organism-based; set-up: dose 1 mg/kg, route intravenous; conditions: in vivo; how it was run: as §4
Rattus norvegicus [14] = test: Immunosuppressive activity in po dosed Lewis rat assessed as reduction in circulating peripheral lymphocyte count after 24 hrs; type: functional, organism-based; how it was run: as §3
[15] = Plasma concentration in Lewis rat at 3 mg/kg, po after 24 hrs; type: ADME, organism-based; set-up: dose 3 mg/kg, route oral; how it was run: as §3
Rattus norvegicus [16] = test: Oral bioavailability in Sprague-Dawley rat at 3 mg/kg; type: ADME, organism-based; conditions: in vivo
How it was run: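 Bioavailability in male Sprague–Dawley rats (N = 3/group), calculated from AUC0–∞ values obtained after a 1 mg/kg iv dose (DMSO vehicle) and a 3 mg/kg po dose (20% Captisol, 1% HPMC, 1% pluronic F68, pH 2.0 with MSA).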

[17] = Plasma protein binding in rat; type: ADME, cell-free; conditions: read-out: PPB (converted)
How it was run: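 Rat plasma protein binding measured in vitro, with bound and free compound separated by ultracentrifugation; reported as percent bound.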

Rattus norvegicus [18] = test: AUC (0 to 24 hrs) in Sprague-Dawley rat at 3 mg/kg, po; type: ADME, organism-based, Plasma; set-up: time < 24 hr, dose 3 mg/kg, route oral; conditions: in vivo, 24 h
[19] = Plasma concentration in Lewis rat at 0.3 mg/kg, po after 24 hrs; type: ADME, organism-based; set-up: dose 0.3 mg/kg, route oral; how it was run: as §3
Rattus norvegicus [20] = test: Immunosuppressive activity in Lewis rat assessed as reduction in circulating peripheral lymphocyte count at 3 mg/kg, po after 24 hrs relative to control; type: functional; set-up: scale not given: the % may be the effect or the level left; how it was run: as §3
[21] = Volume of distribution at steady state in Sprague-Dawley rat at 1 mg/kg, iv; type: ADME, organism-based; set-up: dose 1 mg/kg, route intravenous; conditions: in vivo, read-out: Vdss; how it was run: as §4
[22] = AUC (0 to 24 hrs) in Sprague-Dawley rat at 100 mg/kg, po; type: ADME, organism-based; set-up: time < 24 hr, dose 100 mg/kg, route oral; conditions: plasma
Rattus norvegicus [23] = test: Ratio of AUC (0 to 24 hrs) at 100 mg/kg, po to AUC (0 to 24 hrs) at 3 mg/kg, po in Sprague-Dawley rat; type: ADME, organism-based; conditions: in vivo
How it was run: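 Male Sprague–Dawley rats (N = 3/group) each received a single oral dose of 3 or 100 mg/kg, in 20% Captisol, 1% HPMC, 1% Pluronic F68, adjusted to pH 2.0 with MSA.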

solubility [1] [µg/mL]	efflux ratio [2]	solubility [3] [µg/mL]	Papp [4] [×10⁻⁶ cm/s]	microsomal CLint [5] [µL/min/mg]	Efficacy [6] [%]	EC50 [7] [µM]	EC50 [8] [µM]	solubility [9] [µg/mL]	concentration at 24 h [11] [ng/mL]	Compound	Activity (Rattus norvegicus [10]) [%]	other results
13 (≈ 30.7 µM)	1.9	< 1	11	< 14	170	2.9	> 2.5	< 1	–	Cn1cc(C(=O)Nc2cnc(-c3ccccc3)c(C(F)(F)F)c2)c(=O)c2ccccc21	–	–
5.8 (≈ 13.6 µM)	1	> 200	15	< 14	130	0.21	> 2.5	3 (≈ 7.05 µM)	140	Cn1cc(C(=O)Nc2ccc(-c3ccccn3)c(C(F)(F)F)n2)c(=O)c2cnccc21	-32	–
5.9 (≈ 13.9 µM)	1.7	< 1	2.2	< 14	100	0.19	> 2.5	< 1	–	Cn1cc(C(=O)Nc2ccc(-c3ccccc3)c(C(F)(F)F)c2)c(=O)c2cccnc21	–	–
–	1.4	–	16	< 14	86	4.1	> 2.5	–	–	Cn1cc(C(=O)Nc2ccc(-c3ccccc3)c(C(F)(F)F)c2)c(=O)c2ncccc21	–	–
6.1 (≈ 14.4 µM)	1	< 1	3.4	< 14	120	0.029	> 2.5	2.6 (≈ 6.14 µM)	140	Cn1cc(C(=O)Nc2ccc(-c3ccccc3)c(C(F)(F)F)c2)c(=O)c2ccncc21	-36	–
4.9 (≈ 11.6 µM)	0.8	< 1	5.7	< 14	100	0.024	> 2.5	< 1	350	Cn1cc(C(=O)Nc2ccc(-c3ccccc3)c(C(F)(F)F)c2)c(=O)c2cnccc21	-64	half-life [12]: 41 h; CL (Rattus norvegicus [13]): 2.67 mL/min/kg; Activity (Rattus norvegicus [14]): Dose-dependent effect; concentration at 24 h [15]: 1100 ng/mL; F (Rattus norvegicus [16]): 95%; fraction unbound [17]: 0.08; AUC (Rattus norvegicus [18]): 5100 ng·h/mL; concentration at 24 h [19]: 96 ng/mL; Activity (Rattus norvegicus [20]): -64%; Vd [21]: 9.2 L/kg; AUC(0-t) at 24 h [22]: 31000 ng·h/mL; Ratio AUC (Rattus norvegicus [23]): 6
6.7 (≈ 15.8 µM)	1	120 (≈ 283 µM)	16	15	100	0.2	> 2.5	< 1	150	Cn1cc(C(=O)Nc2ccc(-c3ccccn3)c(C(F)(F)F)c2)c(=O)c2cnccc21	-32	–
16 (≈ 38.5 µM)	–	17 (≈ 40.9 µM)	2.3	–	–	–	> 25	6.6 (≈ 15.9 µM)	63	COc1ccncc1C(=O)NC(=O)Nc1ccc(-c2ccccc2)c(C(F)(F)F)c1	-78	–
–	–	–	–	–	115	–	–	–	–	CCCCCCCCc1ccc(CCC(N)(CO)CO)cc1	–	–
5.2 (≈ 12.3 µM)	0.8	12 (≈ 28.3 µM)	11	< 14	110	0.06	> 2.5	< 1	5.1	Cn1cc(C(=O)Nc2ccc(-c3ccccn3)c(C(F)(F)F)c2)c(=O)c2ccccc21	25	–
